This is a sample that favours compounds with a hit; in the whole collection about 2.7% have one here.
PAFAH2 FP inh: PAFAH2 (human) inhibition; Q99487; recombinant PAFAH2, FP-rhodamine activity probe, fluorescence polarization; inhibition, % at 3.39 µM; 340,000 compounds, 0.99% hits;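 active = inhibition above the mean over all tested compounds plus 3 SD, cut at about 30% in these data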;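 also: inhibitors block probe labeling of enzyme so polarization drops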
PAFAH1B3 inh: inhibitors of human PAFAH1B3. AID 492972. recombinant PAFAH1B3, FP-rhodamine probe, fluorescence polarization. 340,000 compounds, 0.28% hits. Q15102. inhibition, % at 3.39 µM;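 active = inhibition above the screen-wide average of all tested compounds plus 3 SD, cut at about 25% in these data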
Target sequence (Q15102 whole entry, looked up): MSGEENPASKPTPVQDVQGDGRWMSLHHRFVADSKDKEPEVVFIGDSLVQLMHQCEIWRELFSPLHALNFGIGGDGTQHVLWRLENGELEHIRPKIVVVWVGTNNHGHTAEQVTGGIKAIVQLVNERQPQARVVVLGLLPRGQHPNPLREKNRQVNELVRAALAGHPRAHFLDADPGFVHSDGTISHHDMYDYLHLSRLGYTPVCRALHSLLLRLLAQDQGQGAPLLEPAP
pPAFAH FP inh: pPAFAH (human) enzyme inhibition; Q13093; recombinant pPAFAH, FP-rhodamine probe fluorescence polarization; inhibition, % at 3.39 µM; 330,000 compounds, 1.5% hits;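 active = inhibition above the mean inhibition across the screen plus 3 SD, cut at about 25% in these data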;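 also: inhibitors block binding of the rhodamine activity-based probe so polarization drops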
ASAP1 inh: ASAP1 ArfGAP inhibition; Q9ULH1; ASAP1-stimulated ARF1 GTP hydrolysis, GDP FP detection; inhibition, % at 16.5 µM; 360,000 compounds, 0.19% hits; in the data active = inhibition above about 25%
ARFGAP1 inhibitor: inhibits rat ARF GTPase activating protein 1; 360,000 compounds, 0.26% hits; Arfgap1-stimulated ARF1 GTP hydrolysis, GDP FP detection; AID 651572; inhibition, % at 16.5 µM;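 active = inhibition above a per-plate limit, mean inhibition of low control wells plus 3 SD, cut at about 25% in these data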
Target sequence (Q62848 1-136 limits assumed): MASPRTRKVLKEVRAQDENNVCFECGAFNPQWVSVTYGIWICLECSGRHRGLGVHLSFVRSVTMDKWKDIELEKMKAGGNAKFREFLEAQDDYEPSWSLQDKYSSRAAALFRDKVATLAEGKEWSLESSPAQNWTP
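Assay system: purified rat His6-Arfgap1 residues 1-136 (GAP domain); Reagent: human Δ17 ARF1 bound to GTP; Dosing: 16.5 µM single point, 1.26% DMSO; Times: GTP hydrolysis reaction 2 h at 25 °C; Signal: FP, GDP Alexa 633 tracer displaced from anti-GDP antibody, 620/688 nm; Measure: % inhibition from polarization.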
PAFAH1B2 FP inh: PAFAH1B2 (human) inhibition. inhibition, % at 3.39 µM. AID 492953. 340,000 compounds, 1.2% hits. P68402. recombinant PAFAH1B2, FP-rhodamine activity probe, fluorescence polarization;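 active = inhibition above the mean of all tested compounds plus 3 SD, cut at about 24% in these data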
A number is an active result; - = inactive; . = not tested or not shown.

SMILES	PAFAH2 FP inh	PAFAH1B3 inh	pPAFAH FP inh	ASAP1 inh	ARFGAP1 inhibitor	PAFAH1B2 FP inh
CCCCC/C=C\C/C=C\C/C=C\C/C=C\CCCC(=O)Nc1ccc(O)cc1	.	.	36.4	.	.	.
O=[N+]([O-])c1ccccc1Cl	-	-	-	-	-	-
c1ccc(-c2nc3ccccc3nc2-c2ccc(CN3CCC(n4nnc5ccccc54)CC3)cc2)cc1	.	.	.	-	-	.
O=C(O)CCl	.	.	.	-	-	.
N#CC(C#N)=NNc1ccc(S(N)(=O)=O)cc1	-	32.3	29.6	-	-	-
N#CCCC#N	.	.	.	-	-	.
O=C(N/N=C/c1c(O)n(Cc2ccccc2)c(=O)[nH]c1=O)c1ccncc1	.	.	-	-	-	.
O=C1NC(=O)C(Sc2ccccc2[N+](=O)[O-])C(=O)N1	-	-	-	41.7	-	-
Cc1ccc2c(c1)=NC(=O)/C(=C/c1c(O)[nH]c(=O)[nH]c1=O)C=2	-	-	-	-	-	32.9
COc1ccc(OC(=O)N(C)C[C@@H]2OCc3cnnn3CCCC(=O)N([C@@H](C)CO)C[C@H]2C)cc1	.	.	.	-	-	.
C/C(=N\NC(=O)c1ccccc1O)c1c(O)n(C2CCCCC2)c(=O)[nH]c1=O	-	-	25.8	-	-	-
CC(C)CN(CC(C)C)c1ccc(C=C2C(=O)NC(=S)NC2=O)cc1[N+](=O)[O-]	38.4	-	-	-	-	34.2
CCn1nc(-c2ccccc2)nc2c(=O)n(C)c(=O)nc1-2	57.7	69.8	-	.	.	39.0
O=C(Cn1ncc2c3ccccc3n(Cc3ccc(F)cc3)c2c1=O)N1CCC2(CC1)OCCO2	-	-	31.5	.	.	-
COc1cccc(NC2=NCCS2)c1	.	.	.	-	-	.
COc1cccc(-c2ccc3c(c2)C2c4cnnn4-c4ccccc4C(=O)N2CC3)c1 (stereo not drawn)	.	.	.	-	-	.
C/C(=N\NC(=O)c1ccncc1)c1c(O)n(Cc2ccccc2)c(=O)[nH]c1=O	-	-	-	-	-	-
Cc1c2cnn(CC(=O)N3CCC4(CC3)OCCO4)c(=O)c2c(C)n1Cc1ccccc1	-	-	-	-	-	-
Cc1ccc2c(c1)=C/C(=C\c1c(O)[nH]c(=S)[nH]c1=O)C(=O)N=2	.	.	-	.	.	.
Cc1nc2c(=O)n(C)c(=O)nc-2n(C)n1	54.3	66.3	-	-	-	27.7
O=P(NC(c1ccccc1)c1ccccc1)(Oc1ccccc1)Oc1ccccc1	-	-	-	-	-	-
Cc1cccc(NC2=NCCCS2)c1	.	.	-	-	-	.
Cc1cc(N2CCNC[C@H]2C)ccc1N1CC[C@H](O)C1	.	.	.	-	-	.
NP(=O)(OCCCc1ccccc1)Oc1ccccc1 (stereo not drawn)	-	-	-	-	-	62.0
Cc1ccc(CN2C(=O)CN=C(c3ccccc3)c3ccccc32)cc1	-	-	-	-	-	28.1
SMILES	PAFAH2 FP inh	PAFAH1B3 inh	pPAFAH FP inh	ASAP1 inh	ARFGAP1 inhibitor	PAFAH1B2 FP inh
O=C(N/N=C/c1c(O)n(Cc2ccc(F)cc2)c(=O)[nH]c1=O)c1ccccc1	-	-	-	-	-	35.3
CN(C)c1ccc(/C=C/C=C2/C(=O)NC(=O)N(c3ccccc3)C2=O)cc1	-	-	.	27.6	-	-
C/C(=N\NC(=O)c1ccccc1O)c1c(O)n(Cc2ccccc2)c(=O)[nH]c1=O	-	-	24.7	-	-	28.5
COc1ccc(-c2nc3ccccc3c(=O)n2-c2ccc(OC)cc2)cc1	-	-	-	-	-	-
Cc1ccc(OC(=O)N(C)C[C@H]2OCc3cnnn3CCCC(=O)N([C@@H](C)CO)C[C@@H]2C)cc1	.	.	.	-	-	.
CC1CCN(S(=O)(=O)c2ccc(NN=C(C#N)C#N)cc2)CC1	.	.	-	.	.	.
CN1C2CCC1C(C(=O)Oc1ccccc1)C(c1ccc(Cl)cc1)C2 (stereo not drawn)	.	.	.	-	-	.
CCN(CC)c1ccc(C=C2C(=O)NC(=S)NC2=O)cc1	-	-	-	-	-	-
Oc1c(Br)c(Br)c(Br)c(Br)c1Br	-	-	32.4	.	.	41.3
COC(=O)C1CC(OC(C)=O)C(=O)[C@H]2C1(C)CC[C@H]1C(=O)OC(c3ccoc3)CC12C (stereo partly drawn)	.	.	.	-	-	.
Cc1oc(-c2ccccc2)nc1CN1C(=O)CN=C(c2ccccc2)c2ccccc21	-	-	-	-	-	-
C/C(=N\NC(=O)c1ccccc1Cl)c1c(O)n(C2CCCCC2)c(=O)[nH]c1=O	-	-	-	-	-	-
